15 compounds from ChEMBL document CHEMBL1123881, “Synthesis and antiarrhythmic activity of new 3-[2-(omega-aminoalkoxy)phenoxy]-4-phenyl-3-buten-2-ones and related compounds” (J Med Chem, 1987) can be followed below.

A short description of data set [1]: The compound was tested for acute toxicity when given intraperitoneally in mouse. Format: organism-based. The following applies: in vivo, ip. In outline:
(§1)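 Albino CF1 mice of both sexes, 18-20 g, dosed intraperitoneally; survivors observed for 1 week; ten mice per dose. LD50 derived by probit method, confidence limits at p = 0.05.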

Another data set is filed under the species Oryctolagus cuniculus. Put plainly: Tested in vitro for antiarrhythmic activity in isolated rabbit atria. In kind it is functional. The following applies: Heart. In outline: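 Atria from New Zealand rabbits in oxygenated Ringer-Locke at 29 °C, paced with 10-ms, 10-V rectangular pulses at rising frequency to find the maximum driven frequency. This was remeasured before and 10, 15 and 20 min after drug addition. Dose-response curves on the same tissue, repeated 3-5 times. EC values by probit.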

Data set [2] can be described thus: The compound was tested for acute toxicity when given intravenously in rat. In kind it is organism-based. Particulars: in vivo, iv. In outline: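 Sprague-Dawley rats of both sexes, 120-140 g, dosed intravenously; survivors observed for 1 week. LD50 derived by probit method, confidence limits at p = 0.05.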
A short description of data set [3]: The compound was tested for acute toxicity when given intraperitoneally in mouse. Format: organism-based. The following applies: in vivo, ip. In outline: as §1
Another data set has as its system Rattus norvegicus. Put plainly: Antiarrhythmic activity ( protection against CaCl2 induced ventricular fibrillation ) in anesthetized rat administered intravenously. Format: functional. The following applies: Heart, iv. The procedure, abridged:
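Sprague-Dawley albino rats, 180-200 g, conscious or urethane-anesthetized (2.8 g/kg sc). Compound given via caudal or portal vein 2 min, or orally 60 min, before rapid iv 8% CaCl2 at 1 mL/kg. Lead II ECG monitored for fibrillation within 10 min. Five to ten rats per dose.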

One may read the LD50 as the dose expected to kill half of the subjects tested. A high value points to a less toxic substance. A word on the EC30: it is the concentration needed for an effect of 30%. Low values mean an effect from little substance, high ones a need for much substance. In general, ED50 refers to the dose at which the effect has come halfway, by size or by number of responders.

Structures are written as SMILES. In brackets after ≈: the same amount, converted by molar mass.

For the compound `CC(=O)/C(=C\c1ccccc1)Oc1ccccc1OCCCNC(C)(C)C`, the LD50 in data set [1] stood at 63 mg/kg; in data set [2], 12.5 mg/kg. In the data set listed under Oryctolagus cuniculus, the EC30 turned out to be 2.3 µg/mL (≈ 6.26 µM).
Regarding `CCN(CC)CCOc1ccccc1OCC(C)=O`, the LD50 in data set [3] is 125 mg/kg. Also, the EC30 in the data set filed under Oryctolagus cuniculus turned out to be 15 µg/mL (≈ 56.5 µM). Further, the ED50 with Rattus norvegicus turned out to be 7 mg/kg.
Take `CC(=O)/C(=C\c1ccccc1)Oc1ccccc1OCCCN1CCN(C)CC1`: the LD50 stood at 125 mg/kg in data set [1] and 23.9 mg/kg in data set [2]. The same compound registered an EC30 in the data set listed under Oryctolagus cuniculus of 1.3 µg/mL (≈ 3.3 µM).
As to `CC(=O)/C(=C\c1ccccc1)Oc1ccccc1OCCN1CCOCC1`, the median lethal dose (LD50) came out at 180 mg/kg in data set [1] and 30 mg/kg in data set [2]. In addition, the EC30 in the data set listed under Oryctolagus cuniculus is 6 µg/mL (≈ 16.3 µM). In the data set with Rattus norvegicus, this compound registered a median effective dose (ED50) of 5 mg/kg.
With `CCN(CC)CCOc1ccccc1OC(Cc1ccccc1)C(C)O` (stereo unspecified), the LD50 in data set [3] was 85 mg/kg. Further, the EC30 in the data set filed under Oryctolagus cuniculus worked out at 2.5 µg/mL (≈ 6.99 µM). The compound further had a median effective dose (ED50) in the data set with Rattus norvegicus of 1 mg/kg.
The compound `CC(=O)/C(=C\c1ccccc1)Oc1ccccc1OCC(O)CN1CCN(C)CC1` (stereo unspecified) came in with an LD50 in data set [1] of 175 mg/kg. This compound gave an EC30 in the data set filed under Oryctolagus cuniculus of 10 µg/mL (≈ 24.4 µM). In the data set with Rattus norvegicus, the ED50 came to 7.5 mg/kg.
For `CC(=O)/C(=C\c1ccccc1)Oc1cc(Cl)ccc1OCCN1CCCCC1`, in that order: 185 mg/kg, 3 µg/mL (≈ 7.5 µM) and 0.9 mg/kg.
Take `CC(=O)/C(=C\c1ccccc1)Oc1ccc(OCC(O)CNC(C)(C)C)cc1` (stereo unspecified): it took 2.8 µg/mL (≈ 7.3 µM) to reach the 30% level in the data set filed under Oryctolagus cuniculus (EC30). The same compound had an ED50 in the data set on Rattus norvegicus of 3.5 mg/kg.
As to `CCN(CC)CCOc1ccccc1O/C(=C/c1ccccc1)C(C)O` (stereo unspecified), the LD50 in data set [1] turned out to be 110 mg/kg. The compound further returned an EC30 in the data set listed under Oryctolagus cuniculus of 1.9 µg/mL (≈ 5.34 µM). Moreover, in the data set with Rattus norvegicus, the 50% effect level (ED50) was put at a dose of 1.5 mg/kg.
Turning to `CC(=O)/C(=C\c1ccccc1)Oc1ccccc1OCC(O)CNC(C)(C)C` (stereo unspecified), the LD50 in data set [1] was 80 mg/kg; in data set [2], 17 mg/kg. In addition, the 30% effect level in the data set filed under Oryctolagus cuniculus (EC30) was put at 0.51 µg/mL (≈ 1.33 µM).
As for `CCN(CC)CCOc1ccc(Cl)cc1O/C(=C/c1ccccc1)C(C)=O`, the LD50 in data set [1] came to 170 mg/kg. In the data set listed under Oryctolagus cuniculus, this compound returned an EC30 of 2 µg/mL (≈ 5.16 µM). In addition, the ED50 with Rattus norvegicus is 0.6 mg/kg.
For `CCN(CC)CCNC(=O)c1ccc(N)cc1` [PROCAINAMIDE], the LD50 in data set [3] was 312 mg/kg; in data set [2] it was 121 mg/kg. Also, in the data set listed under Oryctolagus cuniculus, it took 45.8 µg/mL (≈ 195 µM) to reach the 30% level (EC30). This compound yielded an ED50 with Rattus norvegicus of 48.1 mg/kg.
For the compound `CCN(CC)CCOc1ccc(O/C(=C/c2ccccc2)C(C)=O)cc1`, the LD50 in data set [1] was 163 mg/kg. For the same compound, in the data set listed under Oryctolagus cuniculus, the EC30 amounted to 3 µg/mL (≈ 8.49 µM). In the data set with Rattus norvegicus, it took a dose of 2 mg/kg to reach the 50% effect level (ED50).
Regarding `CC(=O)/C(=C\c1ccccc1)Oc1ccccc1OCCN1CCCCC1`, the LD50 came out at 63 mg/kg in data set [3] and 11.2 mg/kg in data set [2]. The same compound returned an EC30 in the data set filed under Oryctolagus cuniculus of 3 µg/mL (≈ 8.21 µM).
Take `CC(=O)/C(=C\c1ccccc1)Oc1ccccc1OCCCN(C)C`: the LD50 in data set [1] turned out to be 110 mg/kg; in data set [2], 13.5 mg/kg. Further, the EC30 in the data set listed under Oryctolagus cuniculus stood at 3 µg/mL (≈ 8.84 µM).
